What was measured:
Plasmodium falciparum = assay: Antimalarial activity against chloroquine/mefloquine-resistant Plasmodium falciparum Dd2 incubated for 72 hrs by SYBR green I-based fluorescence assay; format: functional, organism-based; settings: Dd2, 72 h
Outline: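 Parasite growth of P. falciparum Dd2 (chloroquine/mefloquine-resistant) measured after 72 h compound treatment with the SYBR green I-based fluorescence assay; artemisinin run as positive control; IC50 values reported.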

A2780 = assay: Antiproliferative activity against human A2780 cells assessed as inhibition of cell growth incubated for 2 days by alamar blue assay; format: cell-based; settings: A2780, 48 h

SMILES	IC50 (Plasmodium falciparum) [µM]	IC50 (A2780) [µM]
CCCCCCCCCCCCC(O)CC1C[C@H]2C[C@H](CC(=O)O2)O1 (stereo partly drawn)	> 10	> 10
CCCCCCCC/C=C\CCCCCC(O)CC1C[C@H]2C[C@H](CC(=O)O2)O1 (stereo partly drawn)	4	> 10
CCCCCCCCCCCCCCC[C@@H](O)C[C@H](O)C[C@H]1CC=CC(=O)O1	5.8	> 10
CCCCCCCCCCCCCCC[C@@H](O)C[C@H]1C[C@H]2C[C@H](CC(=O)O2)O1	> 10	> 10
CCCCCC/C=C\CCCCCCC[C@@H]1C[C@H]2C[C@H](CC(=O)O2)O1	> 10	> 10
CCCCCCCC(O)CCCCCCC/C=C/[C@H](O)C[C@H]1CC=CC(=O)O1 (stereo partly drawn)	9	> 10
CCCCCC/C=C\CCCCCCC[C@@H](O)C[C@H]1CC=CC(=O)O1	5.5	8.6
CCCCCCCC/C=C\CCCCCCC[C@H](O)C[C@H]1CC=CC(=O)O1	7.4	> 10
CCCCCCCC(O)CCCCCCC/C=C/[C@H]1C[C@H]2C[C@H](CC(=O)O2)O1 (stereo partly drawn)	> 10	> 10
C[C@@H]1CC[C@H]2[C@@H](C)C(=O)O[C@@H]3O[C@@]4(C)CC[C@@H]1[C@]32OO4 [ARTEMISININ]	0.007	–
CCCCCCCCCCCCC[C@@H](O)C[C@H]1CC=CC(=O)O1	9.2	> 10
CCCCCCCCCCC/C=C\CCCCCCCC1C[C@H]2C[C@H](CC(=O)O2)O1 (stereo partly drawn)	6	> 10

— ChEMBL document CHEMBL3580559, “Antimalarial 5,6-Dihydro-α-pyrones from Cryptocarya rigidifolia: Related Bicyclic Tetrahydro-α-Pyrones Are Artifacts1” (J Nat Prod, 2015)
